# Laboratory results published in PMC5933005 (Dalton Transactions (Cambridge, England : 2003), 2018).
# Like-named read-outs stand apart in the source and are kept apart here.
# Key:
# [1] = Biotransformation / kinetic inertness in whole human blood by RP-ICP-MS; assay type: in vitro ADME; conditions: 37 °C; for stability of parent compound in whole human blood: 24 h incubation; for platinum(II) metabolites detected in whole human blood: after 24 h incubation
# Procedure, shortened: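 Fresh human blood spiked with test compound was extracted in one of two ways: ice-cold acetonitrile with vortexing, sonication and centrifugation, or 0.1% formic acid, dry-ice freeze/sonication thaw, then 25% TCA precipitation. Supernatants were 0.45 μm filtered, diluted 1:5 in 50 mM ammonium formate (pH 6.0) and held at 4 °C. Species were separated by C18 RP-ICP-MS in triplicate, with a platinum(IV) reference QC for normalisation. Half-life came from a first-order fit.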
# [2] = test system: leukemia L1210 mouse model; conditions: cited from earlier work
# [3] = assay type: in vitro ADME, human; conditions: for proportion of platinum found in blood cells: after 2 h, ~10 μM in whole human blood, 37 °C
# Procedure, shortened: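 Fresh heparinised human whole blood was spiked from a 1 mM aqueous stock to a final ~10 μM and incubated at 37 °C for 0, 0.5, 1, 2 and 24 h. It was centrifuged for 10 min at 2000 rcf in a 4 °C rotor. Plasma and cell fractions were microwave-digested in 25% nitric acid at 200 °C, and Pt was measured by ICP-MS. Values were normalised to haematocrit (47%) and fraction density, and the rate constant came from an exponential fit.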
# [4] = test system: SW480 (colon carcinoma) cells; conditions: 2 h exposure; cited from earlier work
# [5] = test system: murine colon cancer model CT-26; conditions: i.p. and p.o. administration; cited from earlier work
# [6] = whole human blood in vitro; cited from earlier work
# [7] = 15 min after oral administration; cited from earlier work
# [8] = kinetic model, exponential kinetics, whole human blood
compound,measurement,setting,value
"O=C1[O][Pt]2([OH])([OH])([NH]C3CCCCC3[NH]2)[O]C1=O [Complex 1, (OC-6-33)-dihydroxido(1R,2R-diaminocyclohexane)oxalatoplatinum(IV)]",stability of parent compound in whole human blood,"[1]; 10 μM, RP-ICP-MS",remain stable over 24 hours
"CC(=O)[O][Pt]1([NH2])([NH2])([O]C(C)=O)[O]C(=O)C2(CCC2)C(=O)[O]1 [Complex 3, (OC-6-33)-diacetatodiammine(1,1-cyclobutanedicarboxylato)-platinum(IV)]",stability of parent compound in whole human blood,"[1]; 10 μM, RP-ICP-MS",remain stable over 24 hours
"CC[NH][Pt]([Cl])([Cl])([NH]CC)([O]C(=O)CCC(=O)OCC)[O]C(=O)CCC(=O)OCC [Complex 4, (OC-6-33)-dichloridobis((4-ethoxy)-4-oxobutanoato)bis(ethylamine)platinum(IV)]",stability of parent compound in whole human blood,"[1]; 10 μM, RP-ICP-MS",could not be detected any more after 24 hours
same,platinum(II) metabolites detected in whole human blood,"[1]; 10 μM, RP-ICP-MS",no notable amounts of hydrophilic platinum(II)-metabolites were detected
same,half-life in blood,"[1]; first-order kinetic model, whole human blood",45.4 ± 3.3 min
same,efficacy in L1210 model,[2],efficacy
same,proportion of platinum found in blood cells,[3],around 60%
same,proportion of platinum found in blood cells,[3]; listed as Compound 4,60%
same,drug-related platinum inside blood cells in equilibrium,[3]; [8],59.7 ± 0.9%
same,first-order rate constant of accumulation in blood cells,[3]; [8],1.2 ± 0.1 h⁻¹
same,proportion of platinum in red blood cells,"[3]; time point 0, ~10 μM in whole human blood",30%
same,platinum accumulation in SW480 cells,[4],high platinum accumulation
same,anticancer activity in CT-26 model,[5],showed anticancer activity
CC(=O)[O][Pt]([NH2])([Cl])([Cl])([NH]C1CCCCC1)[O]C(C)=O [satraplatin],half-life for the disappearance of the parent compound,[6],6.3 min
same,detection of parent compound in patient's plasma ultrafiltrate,[7],could not be detected any more
same,number of platinum-containing species in patient's plasma ultrafiltrate,[7],seven
"(OC-6-33)-diacetato(1R,2R-diaminocyclohexane)oxalatoplatinum(IV) [Complex 2]",platinum(II) metabolites detected in whole human blood,"[1]; 10 μM, RP-ICP-MS",a significant amount of oxaliplatin could be detected
same,species observed in whole human blood,"[1]; over 6 hours incubation, 10 μM, RP-ICP-MS",only the intact complex was observed
